Broadly, the MIC is the lowest concentration that inhibits growth of the organism.

Molecules are shown by their SMILES. ≈ marks a conversion by molar mass, not a printed value.

Test [1] concerns Staphylococcus aureus. Briefly: Antibacterial activity against Staphylococcus aureus ATCC 25923 after 24 hrs by broth dilution technique. The test is classed as functional. The note with it: ATCC 25923, 24 h. The essentials: (§1)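 MIC by broth dilution in nutrient broth with logarithmic serial twofold dilutions of compound. Inoculum approx. 5×10^5 c.f.u actively dividing bacteria. Incubated 24 h at 37 °C, growth monitored visually and spectrophotometrically. MIC taken as the lowest concentration (highest dilution) arresting growth. Ciprofloxacin reference.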
(In broth dilution the organism is exposed to a series of concentrations in liquid medium.)

Test [2] deals with Staphylococcus aureus. Briefly: Antibacterial activity against Staphylococcus aureus ATCC 25923 assessed as inhibition zone diameter after 24 hrs […]. The test is classed as functional. The essentials: (§2)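 Disc diffusion on nutrient agar. Inoculum 1-2 × 10^7 c.f.u/ml (0.5 McFarland) spread over the plate surface. Sterile 6.25 mm filter-paper discs soaked in a known concentration of compound. Solvent and growth controls included. Plates incubated inverted 24 h at 37 °C, then inhibition zone diameter measured in mm. Ciprofloxacin reference.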

The next test concerns Escherichia coli. Briefly: Antibacterial activity against Escherichia coli ATCC 25922 after 24 hrs by broth dilution technique. The test is classed as functional. The note with it: ATCC 25922, 24 h. In outline:
as §1

In test [3] the test system is Pseudomonas aeruginosa. Briefly: Antibacterial activity against Pseudomonas aeruginosa ATCC 27853 after 24 hrs by broth dilution technique. The test is classed as functional. The note with it: ATCC 27853, 24 h. The essentials: as §1
Test [4] relates to Pseudomonas aeruginosa. Briefly: Antibacterial activity against Pseudomonas aeruginosa ATCC 27853 assessed as inhibition zone diameter after 24 hrs […]. The test is classed as functional. In outline:
as §2

Test [5] has as its system Klebsiella pneumoniae. The test can be described thus: Antibacterial activity against Klebsiella pneumoniae after 24 hrs by broth dilution technique. The test is classed as functional. In outline: as §1
The subject of test [6] is Klebsiella pneumoniae. The test can be described thus: Antibacterial activity against Klebsiella pneumoniae assessed as inhibition zone diameter after 24 hrs […]. The test is classed as functional. In outline:
as §2

In test [7] the test system is Streptococcus pyogenes. Briefly: Antibacterial activity against Streptococcus pyogenes after 24 hrs by broth dilution technique. The test is classed as functional. The essentials: as §1
Test [8] deals with Candida albicans. Briefly: Antifungal activity against Candida albicans after 48 hrs […]. The test is classed as functional.
Test [9] has as its system Candida albicans. The test can be described thus: Antifungal activity against Candida albicans assessed as inhibition zone diameter […] by agar dilution method. The test is classed as functional. The essentials: (§3)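 Compounds in DMSO placed in punched wells on Sabouraud agar (peptone, glucose, agar, pH 5.7) lawned with saline spore suspension. Plates pre-dried 1 h at 37 °C. Controls in triplicate, incubation at 37 °C for 3-4 days, then inhibition zone diameter read in mm. Amphotericin B reference.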
In general terms: In agar dilution the substance is mixed into plates at graded concentrations.

In test [10] the test system is Aspergillus flavus. The test can be described thus: Antifungal activity against Aspergillus flavus after 48 hrs […]. The test is classed as functional.
The test system of test [11] is Aspergillus flavus. Briefly: Antifungal activity against Aspergillus flavus assessed as inhibition zone diameter […] by agar dilution method. The test is classed as functional. The essentials:
as §3

For test [12], the system named is Aspergillus fumigatus. Briefly: Antifungal activity against Aspergillus fumigatus after 48 hrs […]. The test is classed as functional.
Test [13] deals with Aspergillus fumigatus. Briefly: Antifungal activity against Aspergillus fumigatus assessed as inhibition zone diameter […] by agar dilution method. The test is classed as functional. The essentials: as §3
In test [14] the test system is Trichophyton mentagrophytes. Briefly: Antifungal activity against Trichophyton mentagrophytes after 48 hrs […]. The test is classed as functional.
Test [15] concerns Trichophyton mentagrophytes. The test can be described thus: Antifungal activity against Trichophyton mentagrophytes assessed as inhibition zone diameter […] by agar dilution method. The test is classed as functional. In outline:
as §3

Test [16] concerns Talaromyces marneffei. The test can be described thus: Antifungal activity against Penicillium marneffei after 48 hrs […]. The test is classed as functional.
Test [17] concerns Talaromyces marneffei. The test can be described thus: Antifungal activity against Penicillium marneffei assessed as inhibition zone diameter […] by agar dilution method. The test is classed as functional. In outline:
as §3

Test [18] concerns Streptococcus pyogenes. The test can be described thus: Antibacterial activity against Streptococcus pyogenes assessed as inhibition zone diameter after 24 hrs by disc diffusion method.

With `Nn1c(SCC(=O)Nc2cc(Cl)c(Cl)cc2Cl)nnc1-c1cc(F)c(Cl)cc1Cl`, the MIC against Staphylococcus aureus [1], against Escherichia coli, in the test on Pseudomonas aeruginosa [3], against Klebsiella pneumoniae [5], in the test on Streptococcus pyogenes [7] and with Candida albicans [8] was 6.25 mg/L (≈ 12.1 µM) each time. Further, the MIC (against Aspergillus flavus [10]; against Aspergillus fumigatus [12]; in test [14]; in the test on Talaromyces marneffei [16]) was 6.25 mg/L (≈ 12.1 µM) throughout. Further, the “inhibition zone (IZ)” value in the test on Staphylococcus aureus [2] is 22 mm; in the test with Pseudomonas aeruginosa [4] it was 30 mm; in the test with Klebsiella pneumoniae [6], 21 mm; with Candida albicans [9] it was 20 mm; with Aspergillus flavus [11], 25 mm; with Aspergillus fumigatus [13], 21 mm. For the same molecule, the “inhibition zone (IZ)” value is given as 19 mm in [15], 23 mm in the test with Talaromyces marneffei [17] and 25 mm with Streptococcus pyogenes [18].

Turning to `Cc1ccc(NC2=Nn3c(nnc3-c3cc(F)c(Cl)cc3Cl)SC2)cc1`, the MIC in the test with Staphylococcus aureus [1], in the test with Escherichia coli, in the test on Pseudomonas aeruginosa [3], with Klebsiella pneumoniae [5], against Streptococcus pyogenes [7] and in the test on Candida albicans [8] was 6.25 mg/L (≈ 15.3 µM) in each case. For the same molecule, the MIC (with Aspergillus flavus [10]; against Aspergillus fumigatus [12]; in test [14]; in the test on Talaromyces marneffei [16]) was 6.25 mg/L (≈ 15.3 µM) in each case. The “inhibition zone (IZ)” value in the test with Staphylococcus aureus [2] turned out to be 21 mm; in the test on Pseudomonas aeruginosa [4], 29 mm; in the test on Klebsiella pneumoniae [6], 21 mm; in the test with Candida albicans [9], 18 mm; in the test on Aspergillus flavus [11], 19 mm; with Aspergillus fumigatus [13] it was 20 mm. Besides, the results for the “inhibition zone (IZ)” value (in test [15]; in the test with Talaromyces marneffei [17]; in the test on Streptococcus pyogenes [18]) were 17 mm, 23 mm and 23 mm, respectively.

For the molecule `Nn1c(SCC(=O)Nc2ccccc2C(F)(F)F)nnc1-c1cc(F)c(Cl)cc1Cl`, the MIC against Staphylococcus aureus [1], with Escherichia coli, in the test with Pseudomonas aeruginosa [3], against Klebsiella pneumoniae [5], against Streptococcus pyogenes [7] and against Candida albicans [8] was 6.25 mg/L (≈ 13 µM) in each case. Also, the MIC (against Aspergillus flavus [10]; with Aspergillus fumigatus [12]; in [14]; in the test on Talaromyces marneffei [16]) was 6.25 mg/L (≈ 13 µM) throughout. Besides, the “inhibition zone (IZ)” value in the test on Staphylococcus aureus [2] is recorded as 25 mm; in the test on Pseudomonas aeruginosa [4] it was 29 mm; in the test with Klebsiella pneumoniae [6], 20 mm; in the test on Candida albicans [9] it was 19 mm; with Aspergillus flavus [11] it was 21 mm; with Aspergillus fumigatus [13], 19 mm. For the same molecule, the “inhibition zone (IZ)” value is 18 mm in [15], 22 mm in the test with Talaromyces marneffei [17] and 22 mm in the test on Streptococcus pyogenes [18].

As to `Nn1c(SCC(=O)Nc2ccc(F)c(Cl)c2)nnc1-c1cc(F)c(Cl)cc1Cl`, the MIC against Staphylococcus aureus [1] was determined as 6.25 mg/L (≈ 13.4 µM); against Escherichia coli it was 6.25 mg/L (≈ 13.4 µM); against Pseudomonas aeruginosa [3], 6.25 mg/L (≈ 13.4 µM); in the test with Klebsiella pneumoniae [5] it was 6.25 mg/L (≈ 13.4 µM); with Streptococcus pyogenes [7], 6.25 mg/L (≈ 13.4 µM); in the test with Candida albicans [8], 12.5 mg/L (≈ 26.9 µM). Moreover, the MIC in the test with Aspergillus flavus [10] was determined as 25 mg/L (≈ 53.8 µM); in the test on Aspergillus fumigatus [12], 12.5 mg/L (≈ 26.9 µM); in test [14], 12.5 mg/L (≈ 26.9 µM); in the test with Talaromyces marneffei [16], 6.25 mg/L (≈ 13.4 µM). Moreover, the “inhibition zone (IZ)” value is 24 mm with Staphylococcus aureus [2]; 31 mm in the test on Pseudomonas aeruginosa [4]; 20 mm with Klebsiella pneumoniae [6]; 15 mm with Candida albicans [9]; 8 mm in the test with Aspergillus flavus [11]; 16 mm in the test with Aspergillus fumigatus [13]. In addition, the “inhibition zone (IZ)” value in [15] is recorded as 11 mm; in the test with Talaromyces marneffei [17] it was 20 mm; in the test with Streptococcus pyogenes [18], 23 mm.

(Values after ChEMBL document CHEMBL1149770, “Synthesis and antimicrobial studies of novel dichlorofluorophenyl containing aminotriazolothiadiazines” (2008).)
